# Source: PubChem BioAssay
# CHO parental Ca: counter-screen: ATP calcium response change in parental CHO cells. inhibition, % at 5.6 µM. 330,000 compounds, 0.63% hits. parental CHO-K1, ATP-induced calcium, Fluo-8 fluorescence;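 active = inhibition above that plate's mean sample inhibition plus 3 SD, cut at about 26% in these data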;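 also: 0% = ATP-challenged DMSO wells and 100% = DMSO wells without ATP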
#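 Assay system: untransfected parental CHO cell line. Also added: ATP agonist challenge. Dosing: one dose, 5.6 µM nominal. Measured by: Fluo-8 fluorescence. Read-out: % inhibition. Benchmarks: ATP wells versus no-ATP DMSO wells. Repeats: no replicates.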
# GalR3 antagonist: blocks the human galanin receptor 3; HEK293 GalR3-CNG cAMP membrane potential fluorescence; galR3 body fused to GalR1 C-terminus; O60755; 360,000 compounds, 0.44% hits; inhibition, % at 3 µM;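 active = inhibition above the screen-wide average plus 3 SD, cut at about 13% in these data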;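 also: forskolin and galanin both at EC90 stimulate the cells; cAMP rise reported by CNG channel membrane potential dye signal; 0% = forskolin plus galanin with DMSO and 100% = forskolin alone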
# Target sequence (O60755 1-299 limits assumed): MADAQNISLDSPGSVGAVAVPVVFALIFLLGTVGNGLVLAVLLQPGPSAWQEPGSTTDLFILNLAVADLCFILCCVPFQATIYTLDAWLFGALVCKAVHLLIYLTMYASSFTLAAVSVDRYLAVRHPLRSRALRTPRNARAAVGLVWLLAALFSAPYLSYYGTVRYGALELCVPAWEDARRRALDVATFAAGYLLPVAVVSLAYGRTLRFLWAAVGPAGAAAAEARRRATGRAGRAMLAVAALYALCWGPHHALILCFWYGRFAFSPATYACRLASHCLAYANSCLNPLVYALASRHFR
# GPR7 antagonist: human neuropeptides B/W receptor 1 antagonism | P48145 | GPR7-expressing cells, fluorescence antagonist assay | inhibition, % at 4.4 µM | 290,000 compounds, 1.1% hits; in the data active = inhibition above about 16%, passing the limit was not always enough;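 also: cells stimulated with the agonist NPW; 0% = agonist with vehicle and 100% = vehicle without agonist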
# Target sequence (P48145 whole entry, looked up): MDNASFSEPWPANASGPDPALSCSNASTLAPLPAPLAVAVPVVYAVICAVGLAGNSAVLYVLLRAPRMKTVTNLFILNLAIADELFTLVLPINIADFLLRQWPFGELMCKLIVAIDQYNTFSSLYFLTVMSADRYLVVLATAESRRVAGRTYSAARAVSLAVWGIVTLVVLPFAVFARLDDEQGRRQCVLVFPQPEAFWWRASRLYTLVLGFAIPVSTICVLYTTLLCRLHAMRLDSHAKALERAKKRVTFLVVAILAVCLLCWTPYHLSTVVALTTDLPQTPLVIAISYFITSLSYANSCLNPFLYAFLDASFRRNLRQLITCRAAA
# OX1R antag-1: blocks the human orexin 1 receptor; O43613; CHO/OX1R cells, Fluo-8 calcium fluorescence, orexin A; inhibition, % at 5 µM; 330,000 compounds, 0.43% hits;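 active = inhibition above its plate's threshold, mean inhibition of all tested compounds on the plate plus 3 SD, cut at about 37% in these data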;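 also: 0% = orexin A challenge wells and 100% = SB-334867-A antagonist wells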
# OX1R antag-2: OX1R (human) antagonism; O43613; OX1R-expressing cells, FRET antagonist read-out; inhibition, % at 6.6 µM; 330,000 compounds, 1.8% hits; AID 485270; in the data active = inhibition mostly above about 38%, no sharp cut-off; inactive = mostly below about 40%;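 also: 0% = agonist challenge alone and 100% = reference antagonist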
# GPR7 antag cf: confirmation of human GPR7 antagonists. shares compounds with GPR7 antagonist. GPR7-expressing cells, calcium fluorescence antagonist mode. inhibition, % at 4.4 µM. 2,400 compounds, 52% hits. AID 1952; in the data active = inhibition above about 24%;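 also: stimulated with the GPR7 agonist NPW; 0% = agonist plus vehicle and 100% = vehicle alone without agonist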
# MCHR1 antagonist: MCHR1 (human) antagonism in GPR7 counter-screen; shares compounds with GPR7 antagonist; MCHR1-expressing cells, fluorescence antagonist assay; inhibition, % at 4.4 µM; 2,400 compounds, 62% hits; in the data active = inhibition above about 22%;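 also: 0% = vehicle with agonist and 100% = vehicle without agonist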
# Starred values were filed as active, the others as inactive; · = no result shown. The list is not random: actives were taken first. Their share in the collection is about 3.1%.
SMILES,CHO parental Ca,GalR3 antagonist,GPR7 antagonist,OX1R antag-1,OX1R antag-2,GPR7 antag cf,MCHR1 antagonist
COc1ccc(OCC(=O)Nc2ccccc2N2CCN(C)CC2)cc1,-6,-6,-4,-22,22,·,·
O=C(Cc1ccc([N+](=O)[O-])cc1)Nc1ccc2c(c1)CCC2,15,-8,22*,-16,12,24,27*
CC(C)(CO)NC(=O)Nc1ccc(Cl)c(Cl)c1,13,-1,26*,2,2,-6,10
Cc1ccc2c(c1)N(C(=O)CCC(=O)N1CCN(c3ccccn3)CC1)CC(C)O2 (stereo unspecified),-11,·,31*,-15,6,6,5
Cn1nc(N)c2c(-c3ccc(Cl)cc3)c(C#N)c(N)nc21,-15,-11,1,-19,43,·,·
COc1ccc(Cl)cc1NC(=O)Nc1ccccc1C(N)=O,-13,4,30*,-4,4,10,21
CCOc1ccc2nc3ccc4[nH]onc4c3c2c1,-8,-3,28*,43,44*,48*,46*
COc1ccc(Nc2sc(C(=O)c3ccc(Cl)cc3)c(N)c2C(=O)Nc2ccccc2OC)cc1,71*,-3,71*,101*,0,93*,100*
CCOC(=O)C(C(=O)N(C)Cc1ccccc1)C1CCCCC1 (stereo unspecified),-19,-14,32*,-13,14,27*,30*
COc1cccc(CN2CCN(Cc3cc4ccccc4[nH]3)CC2CCO)c1 (stereo unspecified),3,-4,67*,12,5,79*,81*
CCSc1nnc(NC(=O)NC(C)(C(F)(F)F)C(F)(F)F)s1,-1,-4,-6,-3,17,·,·
Cc1ccc(-n2cccn2)c(CN2CCCC(C(=O)c3sccc3C)C2)c1 (stereo unspecified),-21,-15,33*,-15,18,39*,41*
CCCCn1c(=N)n(CC(O)COc2ccc(C)cc2)c2ccccc21 (stereo unspecified),-2,-11,36*,-18,9,28*,39*
Cc1ccccc1-n1ccnc1SCC(=O)NCC1CCCO1 (stereo unspecified),7,-1,26*,0,27,-9,3
N#CCOC(=O)[C@H](Cc1c[nH]c2ccccc12)NS(=O)(=O)c1ccc(Cl)cc1,14,-12,43*,19,-10,49*,33*
O=C(CNc1ccc(Br)cc1)Nc1ccc(S(=O)(=O)N2CCCCC2)cc1,·,-8,·,·,·,·,·
COc1ccc(C(C)(O)c2nc(-c3cccs3)cs2)cc1 (stereo unspecified),·,2,·,·,·,·,·
S=c1[nH]nc(-c2cc(-c3ccsc3)n[nH]2)n1-c1cccc2ccccc12,-6,4,-22,-13,5,·,·
CCN(CC)S(=O)(=O)c1cccc(C(=O)N/N=C/c2ccccc2OCC(=O)O)c1,4,6,20,3,33,·,·
Nc1[nH]c(C(=O)c2ccccc2)c(-c2ccc3ccccc3c2)c1C(=O)NCc1ccc(-c2ccccc2)cc1,·,-7,·,·,·,·,·
CCC(C)(C)n1nnnc1C(c1cc(OC)ccc1OC)N1CCN(Cc2ccccc2)CC1 (stereo unspecified),-31,-8,27*,-46,12,31*,43*
Fc1ccccc1Cc1noc(CN2CCN(c3ccc(Cl)cn3)CC2)n1,5,-2,21*,-25,22,13,26*
Clc1cccc(CN2CCN(c3nc4nonc4nc3NC3CC3)CC2)c1,-5,-5,27*,-27,13,9,5
CS(=O)(=O)c1ccc(Cl)c(NC(=O)COC(=O)CCN2C(=O)C3CC=CCC3C2=O)c1 (stereo unspecified),·,-4,·,·,·,·,·
COc1cc(/C=N/Nc2ccccn2)ccc1O,1,3,-16,-13,5,·,·
SMILES,CHO parental Ca,GalR3 antagonist,GPR7 antagonist,OX1R antag-1,OX1R antag-2,GPR7 antag cf,MCHR1 antagonist
Cc1ccc(NCc2nnc(SCC(=O)OC3CCCCC3)o2)c(C)c1,4,-11,28*,-14,9,23,23*
O=S(=O)(NC(=S)NC1CCCCC1)c1ccc(Br)cc1,-8,-4,-20,4,23,·,·
CN1C(=O)/C(=C/c2ccc(OCc3ccccc3F)cc2)NC1=S,0,-11,13,6,-4,·,·
CCOc1ccc(N/C(SCc2cccc([N+](=O)[O-])c2)=C(/C#N)C(N)=O)cc1,-1,1,-8,-3,15,·,·
O=C(c1ccc(Br)cc1)C(CN1CCOCC1)c1ccccc1 (stereo unspecified),-3,-4,67*,8,6,59*,86*
O=C(O)CCCC1(C(=O)O)CCCC1,·,-2,·,·,·,·,·
COc1ccc(NC(=O)CSc2nc3c(c(=O)n2-c2ccccc2OC)SCC3)cc1,-5,·,-3,-19,3,·,·
CCOc1ccc(N/C(N)=N/c2nc(C)cc(C)n2)cc1,49*,-15,99*,58*,0,94*,97*
CC1CCCCC1NC(=O)C(Cc1ccccc1)NS(=O)(=O)c1cccs1 (stereo unspecified),-21,2,12,-29,25,·,·
COC(=O)c1ccc(NC(=S)NCCc2ccccc2)cc1,7,-5,5,15,14,·,·
COc1ccccc1OC(C)C(=O)N1CCC(Cc2ccccc2)CC1 (stereo unspecified),-5,-9,4,-15,14,·,·
CC(C)(C)N(NC(=O)c1ccccc1)C(=O)c1cccc(C(=O)N(NC(=O)c2ccccc2)C(C)(C)C)c1,-20,-3,42*,-6,16,31*,23*
COc1cccc(N(CC(=O)NCc2ccco2)C(=O)CCC(=O)Nc2nccs2)c1,-17,-3,4,-20,13,·,·
CC12CCC(c3c(C(=O)Nc4nccs4)nn(-c4ccccc4)c31)C2(C)C (stereo unspecified),-26,-7,-10,0,20,·,·
CCCS(=O)(=O)NC(=O)C1(C)CCN(C(=O)c2cccc3ccccc23)C1 (stereo unspecified),·,-5,·,·,·,·,·
CCN(CC(=O)NCc1ccc(Cl)cc1)C(=O)CCc1ccccc1O,-16,-6,-10,-15,6,·,·
O=C(Nc1ccc(-n2nncc2-c2ccco2)cc1)c1ccc(F)cc1,-14,-3,22*,5,18,40*,73*
COCCNC(=O)Cn1cc(C(=S)N2CCCCC2)c2ccccc21,-13,6,24*,-21,15,-6,3
C/C=C(\C)CN1CCC(Oc2cc(C(=O)NC3CC3)ccc2OC)CC1,15,-1,-14,-11,8,·,·
